# Results published in ChEMBL document CHEMBL1142148, “Antibiotic susceptibility profile of bifidobacteria as affected by oxgall, acid, and hydrogen peroxide stress” (2007).
# Experiments:
# Bifidobacterium animalis [1] = assay: Antimicrobial activity against Bifidobacterium animalis ATCC 27536; assay type: functional
# How it was run: (§1)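 Broth microdilution in MRS plus 0.05% L-cysteine-HCl. Mid-log culture adjusted to OD650 0.1, giving about 2.5 × 10^4 to 5.0 × 10^4 CFU/well, then added to twofold serial dilutions of agent. Plates incubated anaerobically at 37°C for 18 h and read at OD650. MIC is the lowest concentration matching the uninoculated blank OD, taken as the median of four repeats.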
# Bifidobacterium bifidum [2] = assay: Antimicrobial activity against Bifidobacterium bifidum R0071; assay type: functional; how it was run: as §1
# Bifidobacterium bifidum [3] = assay: Antimicrobial activity against Bifidobacterium bifidum ATCC 15696; assay type: functional; how it was run: as §1
# Bifidobacterium bifidum [4] = assay: Antimicrobial activity against Bifidobacterium bifidum BB12; assay type: functional; how it was run: as §1
# Bifidobacterium breve [5] = assay: Antimicrobial activity against Bifidobacterium breve ATCC 15700; assay type: functional; how it was run: as §1
# [6] = Antimicrobial activity against Bifidobacterium infantis ATCC 15697; assay type: functional, Bifidobacterium longum subsp. infantis; conditions: Bifidobacterium longum; how it was run: as §1
# Bifidobacterium longum [7] = assay: Antimicrobial activity against Bifidobacterium longum ATCC 15708; assay type: functional; how it was run: as §1
# Bifidobacterium longum [8] = assay: Antimicrobial activity against Bifidobacterium longum R0175; assay type: functional; how it was run: as §1
# Bifidobacterium longum [9] = assay: Antimicrobial activity against Bifidobacterium longum P/N 601377; assay type: functional; how it was run: as §1
# [10] = tested on: Bifidobacterium pseudolongum; assay: Antimicrobial activity against Bifidobacterium pseudolongum ATCC 25562; assay type: functional; how it was run: as §1
# [11] = tested on: Bifidobacterium thermophilum; assay: Antimicrobial activity against Bifidobacterium thermophilum ATCC 25866; assay type: functional; how it was run: as §1
# Bifidobacterium breve [12] = assay: Antimicrobial activity against Bifidobacterium breve R0070; assay type: functional; how it was run: as §1
# Bifidobacterium animalis [13] = assay: Antimicrobial activity against 60 min 1 M HCl-stressed Bifidobacterium animalis ATCC 27536 after 18 hrs; assay type: functional
# How it was run: (§2)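 Mid-log MRS culture pelleted and resuspended in MRS broth brought to pH 2.0 with 1 M HCl, held anaerobically at 37°C for 60 min, then subcultured in MRS (pH 6.5) for 24 h anaerobically before MIC testing by broth microdilution (as for unstressed cells). Table footnote gives 18 h anaerobic regrowth after the stress. MIC is the median of four repetitions.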
# Bifidobacterium bifidum [14] = assay: Antimicrobial activity against 60 min 1 M HCl-stressed Bifidobacterium bifidum R0071 after 18 hrs; assay type: functional; how it was run: as §2
# Bifidobacterium bifidum [15] = assay: Antimicrobial activity against 60 min 1 M HCl-stressed Bifidobacterium bifidum BB12 after 18 hrs; assay type: functional; how it was run: as §2
# Bifidobacterium breve [16] = assay: Antimicrobial activity against 60 min 1 M HCl-stressed Bifidobacterium breve ATCC 15700 after 18 hrs; assay type: functional; how it was run: as §2
# Bifidobacterium breve [17] = assay: Antimicrobial activity against 60 min 1 M HCl-stressed Bifidobacterium breve R0070 after 18 hrs; assay type: functional; how it was run: as §2
# [18] = Antimicrobial activity against 60 min 1 M HCl-stressed Bifidobacterium infantis ATCC 15697 after 18 hrs; assay type: functional, Bifidobacterium longum subsp. infantis; conditions: Bifidobacterium longum; how it was run: as §2
# Bifidobacterium longum [19] = assay: Antimicrobial activity against 60 min 1 M HCl-stressed Bifidobacterium longum ATCC 15707 after 18 hrs; assay type: functional; how it was run: as §2
# Bifidobacterium longum [20] = assay: Antimicrobial activity against 60 min 1 M HCl-stressed Bifidobacterium longum R0175 after 18 hrs; assay type: functional; how it was run: as §2
# Bifidobacterium longum [21] = assay: Antimicrobial activity against 60 min 1 M HCl-stressed Bifidobacterium longum P/N 601377 after 18 hrs; assay type: functional; how it was run: as §2
# [22] = tested on: Bifidobacterium pseudolongum; assay: Antimicrobial activity against 60 min 1 M HCl-stressed Bifidobacterium pseudolongum ATCC 25562 after 18 hrs; assay type: functional; how it was run: as §2
# [23] = tested on: Bifidobacterium thermophilum; assay: Antimicrobial activity against 60 min 1 M HCl-stressed Bifidobacterium thermophilum ATCC 25866 after 18 hrs; assay type: functional; how it was run: as §2
# Bifidobacterium animalis [24] = assay: Antimicrobial activity against 90 mins oxgall-stressed Bifidobacterium animalis ATCC 27536 after 18 hrs; assay type: functional
# How it was run: (§3)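 Cells pelleted from mid-log MRS culture and resuspended in MRS (initial pH 6.5) with 0.3% (wt/vol) oxgall for 90 min anaerobically at 37°C. They were then regrown in MRS pH 6.5 for 24 h (footnote: 18 h) anaerobically and tested for MIC by the same broth microdilution assay. Median of four repetitions.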
# Bifidobacterium bifidum [25] = assay: Antimicrobial activity against 90 mins oxgall-stressed Bifidobacterium bifidum R0071 after 18 hrs; assay type: functional; how it was run: as §3
# Bifidobacterium bifidum [26] = assay: Antimicrobial activity against 90 mins oxgall-stressed Bifidobacterium bifidum ATCC 15696 after 18 hrs; assay type: functional; how it was run: as §3
# Bifidobacterium bifidum [27] = assay: Antimicrobial activity against 90 mins oxgall-stressed Bifidobacterium bifidum BB12 after 18 hrs; assay type: functional; how it was run: as §3
# Bifidobacterium breve [28] = assay: Antimicrobial activity against 90 mins oxgall-stressed Bifidobacterium breve ATCC 15700 after 18 hrs; assay type: functional; how it was run: as §3
# Bifidobacterium breve [29] = assay: Antimicrobial activity against 90 mins oxgall-stressed Bifidobacterium breve R0070 after 18 hrs; assay type: functional; how it was run: as §3
# [30] = Antimicrobial activity against 90 mins oxgall-stressed Bifidobacterium infantis ATCC 15697 after 18 hrs; assay type: functional, Bifidobacterium longum subsp. infantis; conditions: Bifidobacterium longum; how it was run: as §3
# Bifidobacterium longum [31] = assay: Antimicrobial activity against 90 mins oxgall-stressed Bifidobacterium longum ATCC 15707 after 18 hrs; assay type: functional; how it was run: as §3
# Bifidobacterium longum [32] = assay: Antimicrobial activity against 90 mins oxgall-stressed Bifidobacterium longum ATCC 15708 after 18 hrs; assay type: functional; how it was run: as §3
# Bifidobacterium longum [33] = assay: Antimicrobial activity against Bifidobacterium longum ATCC 15707; assay type: functional; how it was run: as §1
# Bifidobacterium longum [34] = assay: Antimicrobial activity against 90 mins oxgall-stressed Bifidobacterium longum R0175 after 18 hrs; assay type: functional; how it was run: as §3
# Bifidobacterium longum [35] = assay: Antimicrobial activity against 90 mins oxgall-stressed Bifidobacterium longum P/N 601377 after 18 hrs; assay type: functional; how it was run: as §3
# [36] = tested on: Bifidobacterium pseudolongum; assay: Antimicrobial activity against 90 mins oxgall-stressed Bifidobacterium pseudolongum ATCC 25562 after 18 hrs; assay type: functional; how it was run: as §3
# [37] = tested on: Bifidobacterium thermophilum; assay: Antimicrobial activity against 90 mins oxgall-stressed Bifidobacterium thermophilum ATCC 25866 after 18 hrs; assay type: functional; how it was run: as §3
# Bifidobacterium animalis [38] = assay: Antimicrobial activity against 90 mins hydrogen peroxide-stressed Bifidobacterium animalis ATCC 27536 after 18 hrs; assay type: functional
# How it was run: (§4)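 Stress applied for 90 min at 37°C under anaerobic conditions, using MRS (initial pH 6.5) containing H2O2 at each strain's own inhibitory concentration. The H2O2 level was set beforehand by microplate tolerance testing. Challenged cells were regrown in MRS for 24 h (footnote: 18 h) before MIC testing by broth microdilution. Median of four repetitions.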
# Bifidobacterium bifidum [39] = assay: Antimicrobial activity against 90 mins hydrogen peroxide-stressed Bifidobacterium bifidum R0071 after 18 hrs; assay type: functional; how it was run: as §4
# Bifidobacterium bifidum [40] = assay: Antimicrobial activity against 90 mins hydrogen peroxide-stressed Bifidobacterium bifidum BB12 after 18 hrs; assay type: functional; how it was run: as §4
# Bifidobacterium breve [41] = assay: Antimicrobial activity against 90 mins hydrogen peroxide-stressed Bifidobacterium breve ATCC 15700 after 18 hrs; assay type: functional; how it was run: as §4
# Bifidobacterium breve [42] = assay: Antimicrobial activity against 90 mins hydrogen peroxide-stressed Bifidobacterium breve R0070 after 18 hrs; assay type: functional; how it was run: as §4
# Bifidobacterium longum [43] = assay: Antimicrobial activity against 90 mins hydrogen peroxide-stressed Bifidobacterium longum ATCC 15707 after 18 hrs; assay type: functional; how it was run: as §4
# Bifidobacterium longum [44] = assay: Antimicrobial activity against 90 mins hydrogen peroxide-stressed Bifidobacterium longum ATCC 15708 after 18 hrs; assay type: functional; how it was run: as §4
# Bifidobacterium longum [45] = assay: Antimicrobial activity against 90 mins hydrogen peroxide-stressed Bifidobacterium longum R0175 after 18 hrs; assay type: functional; how it was run: as §4
# Bifidobacterium longum [46] = assay: Antimicrobial activity against 90 mins hydrogen peroxide-stressed Bifidobacterium longum P/N 601377 after 18 hrs; assay type: functional; how it was run: as §4
# [47] = tested on: Bifidobacterium thermophilum; assay: Antimicrobial activity against 90 mins hydrogen peroxide-stressed Bifidobacterium thermophilum ATCC 25866 after 18 hrs; assay type: functional; how it was run: as §4
smiles,measurement,setting,value
Cc1onc(-c2ccccc2Cl)c1C(=O)N[C@@H]1C(=O)N2[C@@H]1SC(C)(C)[C@@H]2C(=O)O [CLOXACILLIN],MIC,Bifidobacterium animalis [1],3.9 µg/mL
same,MIC,Bifidobacterium bifidum [2],15.6 µg/mL
same,MIC,Bifidobacterium bifidum [3],7.8 µg/mL
same,MIC,Bifidobacterium bifidum [4],0.98 µg/mL
same,MIC,Bifidobacterium breve [5],15.6 µg/mL
same,MIC,[6],15.6 µg/mL
same,MIC,Bifidobacterium longum [7],7.8 µg/mL
same,MIC,Bifidobacterium longum [8],62.5 µg/mL
same,MIC,Bifidobacterium longum [9],31.2 µg/mL
same,MIC,[10],3.9 µg/mL
same,MIC,[11],15.6 µg/mL
same,MIC,Bifidobacterium breve [12],31.2 µg/mL
same,MIC,Bifidobacterium animalis [13],3.9 µg/mL
same,MIC,Bifidobacterium bifidum [14],15.6 µg/mL
same,MIC,Bifidobacterium bifidum [15],0.98 µg/mL
same,MIC,Bifidobacterium breve [16],125 µg/mL
same,MIC,Bifidobacterium breve [17],15.6 µg/mL
same,MIC,[18],125 µg/mL
same,MIC,Bifidobacterium longum [19],15.6 µg/mL
same,MIC,Bifidobacterium longum [20],0.98 µg/mL
same,MIC,Bifidobacterium longum [21],0.98 µg/mL
same,MIC,[22],0.98 µg/mL
same,MIC,[23],31.2 µg/mL
same,MIC,Bifidobacterium animalis [24],125 µg/mL
same,MIC,Bifidobacterium bifidum [25],62.5 µg/mL
same,MIC,Bifidobacterium bifidum [26],62.5 µg/mL
same,MIC,Bifidobacterium bifidum [27],1.9 µg/mL
same,MIC,Bifidobacterium breve [28],3.9 µg/mL
same,MIC,Bifidobacterium breve [29],31.2 µg/mL
same,MIC,[30],125 µg/mL
same,MIC,Bifidobacterium longum [31],125 µg/mL
same,MIC,Bifidobacterium longum [32],125 µg/mL
same,MIC,Bifidobacterium longum [33],15.6 µg/mL
same,MIC,Bifidobacterium longum [34],125 µg/mL
same,MIC,Bifidobacterium longum [35],62.5 µg/mL
same,MIC,[36],62.5 µg/mL
same,MIC,[37],62.5 µg/mL
same,MIC,Bifidobacterium animalis [38],3.9 µg/mL
same,MIC,Bifidobacterium bifidum [39],31.2 µg/mL
same,MIC,Bifidobacterium bifidum [40],1.9 µg/mL
same,MIC,Bifidobacterium breve [41],3.9 µg/mL
same,MIC,Bifidobacterium breve [42],15.6 µg/mL
same,MIC,Bifidobacterium longum [43],0.98 µg/mL
same,MIC,Bifidobacterium longum [44],7.8 µg/mL
same,MIC,Bifidobacterium longum [45],31.2 µg/mL
same,MIC,Bifidobacterium longum [46],31.2 µg/mL
same,MIC,[47],7.8 µg/mL
NC[C@@H]1O[C@H](O[C@H]2[C@@H](O)[C@H](O[C@@H]3[C@@H](O)[C@H](N)C[C@H](N)[C@H]3O[C@H]3O[C@H](CN)[C@@H](O)[C@H](O)[C@H]3N)O[C@@H]2CO)[C@H](N)[C@@H](O)[C@@H]1O [FRAMYCETIN],MIC,Bifidobacterium animalis [1],250 µg/mL
same,MIC,Bifidobacterium bifidum [2],250 µg/mL
same,MIC,Bifidobacterium bifidum [3],250 µg/mL
same,MIC,Bifidobacterium bifidum [4],250 µg/mL
same,MIC,Bifidobacterium breve [5],250 µg/mL
same,MIC,[6],250 µg/mL
same,MIC,Bifidobacterium longum [7],250 µg/mL
same,MIC,Bifidobacterium longum [8],250 µg/mL
same,MIC,Bifidobacterium longum [9],125 µg/mL
same,MIC,[10],250 µg/mL
same,MIC,[11],250 µg/mL
same,MIC,Bifidobacterium breve [12],250 µg/mL
same,MIC,Bifidobacterium animalis [13],250 µg/mL
same,MIC,Bifidobacterium bifidum [14],250 µg/mL
same,MIC,Bifidobacterium bifidum [15],125 µg/mL
same,MIC,Bifidobacterium breve [16],125 µg/mL
same,MIC,Bifidobacterium breve [17],250 µg/mL
same,MIC,[18],250 µg/mL
same,MIC,Bifidobacterium longum [19],500 µg/mL
same,MIC,Bifidobacterium longum [20],250 µg/mL
same,MIC,Bifidobacterium longum [21],250 µg/mL
same,MIC,[22],250 µg/mL
same,MIC,[23],250 µg/mL
same,MIC,Bifidobacterium animalis [24],125 µg/mL
same,MIC,Bifidobacterium bifidum [25],62.5 µg/mL
same,MIC,Bifidobacterium bifidum [26],250 µg/mL
same,MIC,Bifidobacterium bifidum [27],250 µg/mL
same,MIC,Bifidobacterium breve [28],125 µg/mL
same,MIC,Bifidobacterium breve [29],62.5 µg/mL
same,MIC,[30],500 µg/mL
same,MIC,Bifidobacterium longum [31],125 µg/mL
same,MIC,Bifidobacterium longum [32],500 µg/mL
same,MIC,Bifidobacterium longum [33],250 µg/mL
same,MIC,Bifidobacterium longum [34],62.5 µg/mL
same,MIC,Bifidobacterium longum [35],62.5 µg/mL
same,MIC,[36],250 µg/mL
same,MIC,[37],125 µg/mL
same,MIC,Bifidobacterium animalis [38],500 µg/mL
same,MIC,Bifidobacterium bifidum [39],125 µg/mL
same,MIC,Bifidobacterium bifidum [40],250 µg/mL
same,MIC,Bifidobacterium breve [41],250 µg/mL
same,MIC,Bifidobacterium breve [42],250 µg/mL
same,MIC,Bifidobacterium longum [43],250 µg/mL
same,MIC,Bifidobacterium longum [44],250 µg/mL
same,MIC,Bifidobacterium longum [45],125 µg/mL
same,MIC,Bifidobacterium longum [46],125 µg/mL
same,MIC,[47],500 µg/mL
